Assays:
HaCaT [1] = assay: Cytotoxicity against human HaCaT cells assessed as LDH release at 2 uM after 4 hrs; format: cell-based
Outline: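 HaCaT cells were exposed to test compound for 4 h at 37 °C. Extracellular LDH activity was measured by the UV method with pyruvate and NADH and expressed in mU/mL. The vehicle control was 0.2% DMSO in culture medium, and Brij 35 with ultrasound was the positive control. N = 3, SD < 10%.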

[2] = system: Radical scavenging activity; assay: Antioxidant activity assessed as DPPH free radical scavenging activity by spectrophotometry; format: functional
Outline: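 DPPH radical decrease read spectrophotometrically as absorbance at 520 nm. Percent interaction = (1 − test absorbance/control absorbance) × 100, with test means from N = 3 and control means from N = 8. EC50 is the concentration giving a 50% drop in DPPH absorbance, obtained by nonlinear regression. NDGA and α-tocopherol served as positive controls.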

HaCaT [3] = assay: Antiproliferative activity against human HaCaT cells after 48 hrs by phase contrast microscopy; format: functional, cell-based
Outline: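 HaCaT human keratinocytes were grown in DMEM with 10% fetal calf serum, penicillin and streptomycin at 37 °C under 8% CO2. After 48 h of exposure, dispersed cells were counted by phase-contrast microscopy. Inhibition = (1 − test/control) × 100, with test N = 3 and control N = 6–8. Significance was tested by Student's t-test. IC50 was obtained by nonlinear regression.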

Row | EC50 [2] | Structure (SMILES) | Activity (HaCaT [1]) | IC50 (HaCaT [3])
1 | 29.5 µM | O=C1c2cccc(Cl)c2Cc2c(Cl)cccc21 | 64.4 mU/ml | 
2 | > 50 µM | O=C1c2cccc(Cl)c2C(Cc2ccccc2Cl)c2c(Cl)cccc21 |  | 30 µM
3 | > 50 µM | O=C1c2cccc(Cl)c2C(Cc2ccc(Cl)cc2)c2c(Cl)cccc21 |  | 36 µM
4 | > 50 µM | COc1ccccc1CC1c2c(Cl)cccc2C(=O)c2cccc(Cl)c21 |  | > 50 µM
5 | > 50 µM | COc1cccc(CC2c3c(Cl)cccc3C(=O)c3cccc(Cl)c32)c1 | 65 mU/ml | 2 µM
6 | > 50 µM | COc1ccc(CC2c3c(Cl)cccc3C(=O)c3cccc(Cl)c32)cc1 | 57.6 mU/ml | 5 µM
7 | > 50 µM | COc1ccc(CC2c3c(Cl)cccc3C(=O)c3cccc(Cl)c32)cc1OC | 68.4 mU/ml | 5 µM
8 | > 50 µM | COc1cc(CC2c3c(Cl)cccc3C(=O)c3cccc(Cl)c32)cc(OC)c1 |  | 24 µM
9 | > 50 µM | COc1cc(CC2c3c(Cl)cccc3C(=O)c3cccc(Cl)c32)cc(OC)c1OC |  | > 50 µM
10 | > 50 µM | O=C1c2cccc(Cl)c2C(Cc2ccccc2[N+](=O)[O-])c2c(Cl)cccc21 |  | > 50 µM
11 | > 50 µM | O=C1c2cccc(Cl)c2C(Cc2cccc([N+](=O)[O-])c2)c2c(Cl)cccc21 | 69.9 mU/ml | 5 µM
12 | > 50 µM | O=C1c2cccc(Cl)c2C(Cc2ccc([N+](=O)[O-])cc2)c2c(Cl)cccc21 |  | > 50 µM
13 | > 50 µM | O=C1c2cccc(Cl)c2C(Cc2ccc([N+](=O)[O-])cc2[N+](=O)[O-])c2c(Cl)cccc21 |  | 17 µM
14 | > 50 µM | O=C1c2cccc(Cl)c2C(Cc2cccc(OCc3ccccc3)c2)c2c(Cl)cccc21 |  | 22 µM
15 | > 50 µM | O=C1c2cccc(Cl)c2C(Cc2ccc(OCc3ccccc3)cc2)c2c(Cl)cccc21 |  | 36 µM
16 | > 50 µM | O=C1c2cccc(Cl)c2C(Cc2ccc(OCc3ccccc3)c(OCc3ccccc3)c2)c2c(Cl)cccc21 |  | > 50 µM
17 | > 50 µM | COc1ccc(CC2c3c(Cl)cccc3C(=O)c3cccc(Cl)c32)cc1OCc1ccccc1 |  | > 50 µM
18 | > 50 µM | O=C1c2cccc(Cl)c2C(Cc2cccc(O)c2)c2c(Cl)cccc21 |  | 15 µM
19 | > 50 µM | O=C1c2cccc(Cl)c2C(Cc2ccc(O)cc2)c2c(Cl)cccc21 |  | 19 µM
20 | 6.3 µM | O=C1c2cccc(Cl)c2C(Cc2ccc(O)c(O)c2)c2c(Cl)cccc21 | 76.6 mU/ml | 18 µM
21 | > 50 µM | COc1ccc(CC2c3c(Cl)cccc3C(=O)c3cccc(Cl)c32)cc1O | 69.5 mU/ml | 0.7 µM
22 | > 50 µM | O=C1c2cccc(Cl)c2C(c2ccccc2)c2c(Cl)cccc21 |  | > 50 µM
23 | > 50 µM | Cc1ccc(C2c3c(Cl)cccc3C(=O)c3cccc(Cl)c32)cc1 |  | > 50 µM
24 | > 50 µM | O=C1c2cccc(Cl)c2C(Cc2ccccc2)c2c(Cl)cccc21 | 69.6 mU/ml | 4.3 µM
25 | > 50 µM | COc1ccc(OC)c(CC2c3c(Cl)cccc3C(=O)c3cccc(Cl)c32)c1 | 60.6 mU/ml | 3.8 µM
26 | > 50 µM | COc1ccc(C2c3c(Cl)cccc3C(=O)c3cccc(Cl)c32)cc1 |  | 20 µM
27 | > 50 µM | Cc1ccc(CC2c3c(Cl)cccc3C(=O)c3cccc(Cl)c32)cc1 |  | 44 µM
28 | > 50 µM | O=C1c2cccc(Cl)c2C(Cc2ccc(C(F)(F)F)cc2)c2c(Cl)cccc21 |  | 25 µM
29 | 16.7 µM | O=C1c2c(O)cccc2Cc2cccc(O)c21 [ANTHRALIN] | 122.8 mU/ml | 
